Data set [1] relates to Mus musculus. As to the kind of experiment: Toxicity in BDF1 mouse allografted with mouse L1210 cells at 400 mg/kg, ip administered on day 1. The arrangement: dose 400 mg/kg, route intraperitoneal. Format: organism-based. Particulars: in vivo. A digest of the protocol: (§1)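 BDF1 mice implanted ip on day 0 with L1210 lymphoid leukemia cells. Compound given ip as a suspension in saline, saline with Tween 80, or Klucel (HPC), with injections every fourth day. Multiple dose levels 400, 200 and 100 mg/kg; three- or six-mouse groups. Toxicity scored as survivors per animals started, recorded on day 5.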

Data set [2] has as its system L1210. As to the kind of experiment: Antitumor activity against mouse L1210 cells allografted in BDF1 mouse assessed as increase in host survival days at 400 mg/kg, ip administered on day 1 relative to control. Format: functional. Particulars: route intraperitoneal.
Data set [3] concerns L1210. As to the kind of experiment: Antitumor activity against mouse L1210 cells allografted in BDF1 mouse assessed as increase in host survival time at 400 mg/kg, ip administered on day 1 relative to control. Particulars: route intraperitoneal. Format: functional.
Data set [4] addresses Lactoylglutathione lyase (Saccharomyces cerevisiae). As to the kind of experiment: Inhibition of yeast glyoxalase-1 using methylglyoxal and glutathione as substrate. Particulars: read-out: I50.
The target is the same in data set [5]. As to the kind of experiment: Competitive inhibition of yeast glyoxalase-1 using methylglyoxal and glutathione as substrate by Lineweaver-Burk plot analysis.
Data set [6] deals with Mus musculus. The data set is described as follows: Toxicity in BDF1 mouse allografted with mouse L1210 cells at 100 mg/kg, ip administered on day 1. Type of data set: organism-based. The arrangement: dose 100 mg/kg, route intraperitoneal. Particulars: in vivo. In short, it runs like this: as §1
Data set [7] deals with L1210. The data set is described as follows: Antitumor activity against mouse L1210 cells allografted in BDF1 mouse assessed as increase in host survival days at 100 mg/kg, ip administered on day 1 relative to control. Format: functional. Particulars: route intraperitoneal.
Data set [8] relates to L1210. As to the kind of experiment: Antitumor activity against mouse L1210 cells allografted in BDF1 mouse assessed as increase in host survival time at 100 mg/kg, ip administered on day 1 relative to control. Format: functional. Particulars: route intraperitoneal.
In data set [9] the test system is Mus musculus. The data set is described as follows: Toxicity in BDF1 mouse allografted with mouse L1210 cells at 200 mg/kg, ip administered on day 1, 5, and 9. Format: organism-based. The arrangement: dose 200 mg/kg, route intraperitoneal. Particulars: in vivo. In short, it runs like this:
as §1

In data set [10] the test system is L1210. The data set is described as follows: Antitumor activity against mouse L1210 cells allografted in BDF1 mouse assessed as increase in host survival days at 200 mg/kg, ip administered on day 1, 5, and 9 relative to control. Type of data set: functional. Particulars: route intraperitoneal. In short, it runs like this: (§2)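 L1210 lymphoid leukemia cells were implanted ip in BDF1 mice on day 0. Compounds were given ip as suspensions in saline, saline with Tween 80, or Klucel (hydroxypropylcellulose). Injections were repeated every fourth day at the same dose. Groups had three or six mice, and controls received vehicle only. The read-out was mean survival time in days for treated and control animals.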

The subject of data set [11] is L1210. As to the kind of experiment: Antitumor activity against mouse L1210 cells allografted in BDF1 mouse assessed as increase in host survival time at 200 mg/kg, ip administered on day 1, 5, and 9 relative to control. Type of data set: functional. Particulars: route intraperitoneal. In short, it runs like this: (§3)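 BDF1 mice received ip L1210 lymphoid leukemia cells on day 0. Compounds were then given ip in saline, saline/Tween 80, or Klucel vehicle, repeated every fourth day at a fixed dose from the 400, 200, 100 mg/kg series. Assays used three or six mice, with vehicle-treated controls. T/C % is treated over control mean survival time, expressed as percent.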

Data set [12] relates to Mus musculus. The data set is described as follows: Toxicity in BDF1 mouse allografted with mouse L1210 cells at 100 mg/kg, ip administered on day 2 and 6. Particulars: in vivo. The arrangement: dose 100 mg/kg, route intraperitoneal. Type of data set: organism-based. A digest of the protocol: as §1
The test system of data set [13] is L1210. The data set is described as follows: Antitumor activity against mouse L1210 cells allografted in BDF1 mouse assessed as increase in host survival days at 100 mg/kg, ip administered on day 2 and 6 relative to control. Format: functional. Particulars: route intraperitoneal. A digest of the protocol: as §2
The subject of data set [14] is L1210. The data set is described as follows: Antitumor activity against mouse L1210 cells allografted in BDF1 mouse assessed as increase in host survival time at 100 mg/kg, ip administered on day 2 and 6 relative to control. Type of data set: functional. Particulars: route intraperitoneal. In short, it runs like this:
as §3

Data set [15] deals with Mus musculus. The data set is described as follows: Toxicity in BDF1 mouse allografted with mouse L1210 cells at 100 mg/kg, ip administered on day 1, 5, and 9. The arrangement: dose 100 mg/kg, route intraperitoneal. Format: organism-based. Particulars: in vivo. A digest of the protocol: as §1
In data set [16] the test system is L1210. As to the kind of experiment: Antitumor activity against mouse L1210 cells allografted in BDF1 mouse assessed as increase in host survival days at 100 mg/kg, ip administered on day 1, 5, and 9 relative to control. Particulars: route intraperitoneal. Type of data set: functional. A digest of the protocol:
as §2

The test system of data set [17] is L1210. As to the kind of experiment: Antitumor activity against mouse L1210 cells allografted in BDF1 mouse assessed as increase in host survival time at 100 mg/kg, ip administered on day 1, 5, and 9 relative to control. Type of data set: functional. Particulars: route intraperitoneal. In short, it runs like this:
as §3

For data set [18], the system named is Mus musculus. The data set is described as follows: Toxicity in BDF1 mouse allografted with mouse L1210 cells at 200 mg/kg, ip administered on day 2 and 6. Also noted: dose 200 mg/kg, route intraperitoneal. Particulars: in vivo. Type of data set: organism-based. A digest of the protocol:
as §1

In data set [19] the test system is L1210. As to the kind of experiment: Antitumor activity against mouse L1210 cells allografted in BDF1 mouse assessed as increase in host survival days at 200 mg/kg, ip administered on day 2 and 6 relative to control. Type of data set: functional. Particulars: route intraperitoneal. A digest of the protocol: as §2
Data set [20] relates to L1210. The data set is described as follows: Antitumor activity against mouse L1210 cells allografted in BDF1 mouse assessed as increase in host survival time at 200 mg/kg, ip administered on day 2 and 6 relative to control. Type of data set: functional. Particulars: route intraperitoneal. A digest of the protocol: as §3

By T/C is commonly meant the result in the treated group divided by that in the control group, in per cent. In general, Ki refers to the equilibrium dissociation constant of an inhibitor or competing ligand from its target. Higher therefore signals lower affinity. For the molecule `COC(=O)CCSC(=O)C(O)c1ccccc1` (stereo not given), the Activity result in data set [1] was “Toxic”. For the same molecule, in data set [2], the T/C came out at 105%. Also, the Time in data set [3] was 9.8 days. In addition, the IC50 in data set [4] was 49.6 mM. In addition, in data set [5], the Ki turned out to be 38.6 mM.
`CCCCSC(=O)C(O)c1ccccc1` (stereo not given): the Activity entry in data set [6] was “Toxic”. Besides, the T/C in [7] worked out at 105%. The Time in data set [8] amounted to 9.8 days. Moreover, the IC50 in data set [4] is 37.8 mM. Besides, the affinity in data set [5], expressed as Ki, was 29.6 mM.
Turning to `O=C(SCc1ccccc1)C(O)c1ccccc1` (stereo not given), the Activity result in [9] is on record as “Toxic”. Moreover, in data set [10], the T/C was 100%. Further, the Time in data set [11] was determined as 10.7 days. Also, the IC50 in data set [4] is 8.1 mM. Further, the Ki in data set [5] amounted to 6.3 mM.
Consider `CCCCSC(=O)C(C)O` (stereo not given), for which the Activity result in [12] was “Toxic”. Moreover, in data set [13], the T/C is given as 99%. Moreover, in data set [14], the Time is 10 days. Further, in data set [4], the IC50 is 16.5 mM. In [5], this molecule registered an inhibition constant (Ki) of 12.9 mM.
For the molecule `CCCCOC(=O)CSC(=O)C(O)c1ccccc1` (stereo not given), the Activity entry in data set [15] is on record as “Toxic”. In addition, the T/C in data set [16] came to 105%. Moreover, in [17], the Time is 10.2 days. The IC50 in data set [4] was determined as 44.5 mM. In addition, the affinity in data set [5], expressed as Ki, was 34.7 mM.
On to `CC(O)C(=O)SCc1ccccc1` (stereo not given), for which, in [18], the Activity result is given as “Toxic”. In data set [19], the T/C is recorded as 98%. Moreover, the Time in data set [20] turned out to be 10.3 days. Moreover, the IC50 in data set [4] worked out at 7.1 mM. Also, the Ki in data set [5] worked out at 5.5 mM.
As to `COC(=O)CSC(=O)C(O)c1ccccc1` (stereo not given), in data set [9], the Activity result is reported as “Toxic”. Besides, the T/C in [10] amounted to 103%. For the same molecule, the Time in data set [11] was found to be 10.5 days. Also, in data set [4], the IC50 was 10.5 mM. This molecule also gave an inhibition constant Ki in data set [5] of 8.2 mM.

For the origin of these results see ChEMBL document CHEMBL3272302, “Synthesis and evaluation of alpha-hydroxythiol esters as antitumor agents and glyoxalase I inhibitors” (J Med Chem, 1977).
